Activity calls are given as the source filed them. The calls are words filed in the database; no cut-off is given here.
Columns and labels:
[1] = system: Canis familiaris; assay: Antihypertensive activity against angiotensin II-induced pressor response in conscious normotensive Beagle dog assessed as rate of change of mean arterial blood pressure at 2.13 mg/kg, po after 1 hr; format: functional, Canis lupus familiaris, Artery
In short: (§1)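 Conscious normotensive Beagle dogs, 6–7 per group. Baseline BP and heart rate recorded once stable, then test compound given orally at 2.13 mg/kg. BP and heart rate read 1 h after dosing, then AngII 0.45 µg/kg iv, with waveforms recorded 1 min after injection. Values given as rate of change relative to pre-model baseline (100%), with SEM.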

[2] = system: Canis familiaris; assay: Antihypertensive activity against angiotensin II-induced pressor response in conscious normotensive Beagle dog assessed as decrease in basal heart rate at 2.13 mg/kg, po after 1 hr; format: functional, organism-based; parameters: dose 2.13 mg/kg; details: Canis lupus familiaris; in short: as §1
[3] = system: Canis familiaris; assay: Antihypertensive activity against angiotensin II-induced pressor response in conscious normotensive Beagle dog assessed as rate of change of mean systolic blood pressure at 2.13 mg/kg, po after 1 hr; format: functional, Canis lupus familiaris, Artery; in short: as §1
[4] = system: Canis familiaris; assay: Antihypertensive activity against angiotensin II-induced pressor response in conscious normotensive Beagle dog assessed as rate of change of mean diastolic blood pressure at 2.13 mg/kg, po after 1 hr; format: functional, Canis lupus familiaris, Artery; in short: as §1

Row | SMILES | Activity [1] [%] | Activity [2] | Activity [3] [%] | Activity [4] [%]
1 | CCCc1nc2c(C)cc(-c3nc4ccccc4n3C)cc2n1Cc1ccc(-c2ccccc2-c2ncc(Cl)[nH]2)cc1 | 95.43 | Active | 95.75 | 95.28
2 | CCCc1nc2c(C)cc(-c3nc4ccccc4n3C)cc2n1Cc1ccc(-c2ccccc2C2=NCCN2)cc1 | 97.43 | Active | 96.75 | 95.28
3 | CCCc1nc2c(C)cc(-c3nc4ccccc4n3C)cc2n1Cc1ccc(-c2ccccc2-c2ncc[nH]2)cc1 | 98.11 | Active | 98.67 | 97.96
4 | CCCc1nc2c(C)cc(-c3nc4ccccc4n3C)cc2n1Cc1ccc(-c2ccccc2-c2ncn[nH]2)cc1 | 103.37 | inactive | 103.8 | 103.14
5 | CCCc1nc2c(C)cc(-c3nc4ccccc4n3C)cc2n1Cc1ccc(-c2ccccc2C(=O)O)cc1 | 96.13 | – | 95.78 | 96.15

Reference: ChEMBL document CHEMBL1152172, “Synthesis and biological activities of novel nonpeptide angiotensin II receptor antagonists based on benzimidazole derivatives bearing a heterocyclic ring” (Bioorg Med Chem, 2008)
